Activity calls are given as the source filed them.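 How the source made its calls: active means active in every replicate test, each curve reaching caspase activation of 10% of the positive control signal; inconclusive means replicate tests disagree, some active and some inactive; inactive means inactive in every replicate test.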
Assay: caspase activation in Bax/Bak-null MEFs, dose response, counter-screen for A1 inhibitor project, cell-based, mouse embryonic fibroblasts, luminescence, dry powder, set 3 (AID 504403)
Details: Bax/Bak-/- MEF caspase activation, CaspaseGlo luminescence, 3 h
Outline: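 Material – Bax/Bak-null MEF cells · Quantity – 2500 cells per well · Buffer or medium – RPMI-1640, 10% heat-inactivated FBS · Times – compound 3 h at 37 °C, pre-read cooling 30 min · Technique – Caspase-Glo luminescent caspase assay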

[1] = measured here: test 2 replicate, at 35 µM, stronger effect = higher value

| Compound | caspase activation (at 35 µM (top of the series)) | caspase activation [1] |
| --- | --- | --- |
| O=C(COc1ccc(Cl)cc1Cl)NNc1nc(N2CCOCC2)nc(N2CCOCC2)n1 | -0.22% (inactive) | 0.018% |
| O=c1[nH]c2ccccc2c(Cl)c1[N+](=O)[O-] | 0.348% (inactive) | 0.47% |
| O=c1[nH]c2ccccc2c(O)c1[N+](=O)[O-] | 0.504% (inactive) | -0.232% |
| COc1ccc(CCNc2nc(N3CCCC3)nc(N3CCCC3)n2)cc1OC | 0.084% (inactive) | 0.515% |
| COc1ccc(N2CCN(c3nc(NCCc4ccc(OC)c(OC)c4)nc(N4CCOCC4)n3)CC2)cc1 | 0.143% (inactive) | 0.46% |
| CCn1c(=O)c([N+](=O)[O-])c(Cl)c2ccccc21 | 1.21% (inactive) | 3.07% |
| Cn1c(=O)c([N+](=O)[O-])c(Cl)c2ccccc21 | 0.366% (inactive) | -0.494% |
| Cn1c(=O)c([N+](=O)[O-])c(S(C)(=O)=O)c2ccccc21 | -0.102% (inactive) | -0.421% |
| CCn1c(=O)c(Sc2ccc(C)cc2)c(Sc2ccc(C)cc2)c2ccccc21 | 0.078% (inactive) | -0.17% |
| COCCn1c(=O)c(Sc2ccc(C)cc2)c(Sc2ccc(C)cc2)c2ccccc21 | -0.103% (inactive) | -0.586% |
| COc1nc2ccccc2c(Sc2ccc(C)cc2)c1[N+](=O)[O-] | 0.017% (inactive) | -0.171% |
| Cc1ccc(Sc2c([N+](=O)[O-])c(=O)n(Cc3ccccc3)c3ccccc23)cc1 | 1.91% (inactive) | -0.307% |
| Cc1ccc(Sc2c([N+](=O)[O-])c(=O)n(C)c3ccccc23)cc1 | 0.309% (inactive) | -0.613% |
